Measurements reported in ChEMBL document CHEMBL3751842, “Novel triazolothiadiazines act as potent anticancer agents in liver cancer cells through Akt and ASK-1 proteins” (Bioorg Med Chem, 2016).
Active and inactive are the calls of the source.

Key:
Huh-7 = test: Induction of oxidative stress in human HuH7 cells assessed as ROS accumulation at 10 uM after 48 hrs by flow cytometry analysis; type: functional, cell-based
Procedure, shortened: (§1)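 Huh7 and Mahlavu cells were treated after 24 h with 10 µM compound or DMSO for 48 h. Cells were then trypsinized and processed with a MUSE oxidative stress kit for flow cytometric counting of ROS-positive cells. Cells grown in selenium-deficient serum-free medium served as the positive control.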

Mahlavu = test: Induction of oxidative stress in human Mahlavu cells assessed as ROS accumulation at 10 uM after 48 hrs by flow cytometry analysis; type: functional, cell-based; procedure, shortened: as §1
[1] = biological target: T1, Mitogen-activated protein kinase kinase kinase 5 (Homo sapiens) (UniProt Q99683); test: Activation of ASK1 in human Mahlavu cells assessed as Ser83 phosphorylation after 24 to 48 hrs by Western blot analysis; type: cell-based
T1 sequence (whole entry): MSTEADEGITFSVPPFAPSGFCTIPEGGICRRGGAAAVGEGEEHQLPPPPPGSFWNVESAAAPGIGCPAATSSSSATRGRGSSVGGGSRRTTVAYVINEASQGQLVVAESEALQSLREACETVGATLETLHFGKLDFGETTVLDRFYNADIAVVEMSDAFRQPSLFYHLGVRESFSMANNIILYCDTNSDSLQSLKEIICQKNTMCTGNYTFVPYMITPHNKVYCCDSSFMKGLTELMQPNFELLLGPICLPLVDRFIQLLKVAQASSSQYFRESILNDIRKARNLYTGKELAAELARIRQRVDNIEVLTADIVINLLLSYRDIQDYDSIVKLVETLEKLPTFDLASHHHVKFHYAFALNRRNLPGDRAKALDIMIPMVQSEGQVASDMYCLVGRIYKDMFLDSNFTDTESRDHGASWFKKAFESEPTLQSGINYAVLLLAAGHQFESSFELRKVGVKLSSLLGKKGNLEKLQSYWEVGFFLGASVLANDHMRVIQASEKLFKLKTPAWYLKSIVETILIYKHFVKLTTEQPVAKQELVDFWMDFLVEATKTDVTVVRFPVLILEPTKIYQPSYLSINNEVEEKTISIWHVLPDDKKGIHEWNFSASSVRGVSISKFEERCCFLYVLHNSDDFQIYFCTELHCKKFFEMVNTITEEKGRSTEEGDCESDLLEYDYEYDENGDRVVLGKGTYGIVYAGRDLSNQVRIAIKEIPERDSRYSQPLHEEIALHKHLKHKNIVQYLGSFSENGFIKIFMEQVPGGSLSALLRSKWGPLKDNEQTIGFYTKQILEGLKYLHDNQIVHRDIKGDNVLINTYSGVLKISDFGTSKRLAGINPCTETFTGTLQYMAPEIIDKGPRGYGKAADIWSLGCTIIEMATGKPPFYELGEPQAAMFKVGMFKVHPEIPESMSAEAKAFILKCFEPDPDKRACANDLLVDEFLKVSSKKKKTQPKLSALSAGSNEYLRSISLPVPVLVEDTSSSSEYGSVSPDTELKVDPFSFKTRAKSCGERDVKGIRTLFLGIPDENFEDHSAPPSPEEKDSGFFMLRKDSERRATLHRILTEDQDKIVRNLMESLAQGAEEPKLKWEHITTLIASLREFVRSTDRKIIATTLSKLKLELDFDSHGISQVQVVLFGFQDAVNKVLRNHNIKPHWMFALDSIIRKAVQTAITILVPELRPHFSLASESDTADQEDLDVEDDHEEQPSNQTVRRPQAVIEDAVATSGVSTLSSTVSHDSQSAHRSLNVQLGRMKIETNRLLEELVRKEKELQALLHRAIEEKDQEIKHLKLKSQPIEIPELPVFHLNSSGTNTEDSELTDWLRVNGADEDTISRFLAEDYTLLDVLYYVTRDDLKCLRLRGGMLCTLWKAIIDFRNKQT
Procedure, shortened: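 Cells were exposed to compound or DMSO control for 24 or 48 h. Lysates were loaded at […] protein per lane and immunoblotted with antibodies diluted 1:100 to 1:500 in 5% BSA-TBS-T. Targets were p-Akt (Ser473), Akt, p-GSK3-α/β (Ser21/9), GSK3-α/β, SAPK/JNK, p-SAPK/JNK (Thr183/Tyr185), PARP, p-β-catenin, β-catenin, cyclin D1, p-ASK1 (S83) and p-ASK1 (S966). Actin served as the loading control.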

Measured: Activity

Cc1ccc(C2=Nn3c(nnc3C(C)c3ccc(CC(C)C)cc3)SC2)cc1 (stereo unspecified)
active: all assays above

COc1ccc(C2=Nn3c(nnc3C(C)c3ccc(CC(C)C)cc3)SC2)cc1 (stereo unspecified)
active: all assays above
